Data as given in ChEMBL document CHEMBL4376814, “Novel cyclin-dependent kinase 9 (CDK9) inhibitor with suppression of cancer stemness activity against non-small-cell lung cancer” (Eur J Med Chem, 2019).
pIC50: −log10 of the molar value. The source made the active and inactive calls. The rule behind the calls is not given here.

Columns and labels:
A549 [1] = test: Antiproliferative activity against human A549 cells assessed as inhibition of cell viability at 10 uM after 72 hrs by CCK-8 assay relative to control; assay type: functional; conditions: A549, 72 h
Outline: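 Single-concentration viability screen using CCK-8. Cells were seeded at 3000/well and treated for 72 h. A450 read after 1-4 h with reagent. Percent inhibition calculated against untreated control and blank wells as (Ac−As)/(Ac−Ab)×100%.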

A549 [2] = test: Antiproliferative activity against human A549 cells assessed as inhibition of cell viability after 72 hrs by CCK-8 assay; assay type: functional, cell-based; conditions: A549, 72 h
Outline: (§1)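 Cells kept at 37 °C, 5% CO2 in DMEM or RPMI-1640 with 10% FBS and 1% penicillin/streptomycin, then seeded at 3000 cells/well (adherent) or 10,000 cells/well (suspension). Exposed to a range of concentrations for 72 h. CCK-8 added for 1-4 h before reading A450. […] Three independent experiments.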

NCI-H1975 = test: Antiproliferative activity against human NCI-H1975 cells assessed as inhibition of cell viability after 72 hrs by CCK-8 assay; assay type: functional, cell-based; conditions: NCI-H1975, 72 h; outline: as §1
SiHa = test: Antiproliferative activity against human SiHa cells assessed as inhibition of cell viability after 72 hrs by CCK-8 assay; assay type: functional, cell-based; outline: as §1
NCI-H1299 [3] = test: Induction of apoptosis in human H1299 cells assessed as reduction in Bcl-2 level at 0.25 to 1 uM after 24 hrs by Western blot analysis; assay type: functional, cell-based
Outline: (§2)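 A549 or H1299 cells exposed to the indicated concentrations for 24 h. Protein extracts then immunoblotted for apoptosis-pathway proteins (Bcl2, Bim, cleaved caspase 3).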

A549 [4] = test: Induction of apoptosis in human A549 cells assessed as increase in cleaved caspase 3 expression at 0.25 to 1 uM after 24 hrs by Western blot analysis; assay type: functional, cell-based; outline: as §2
NCI-H1299 [5] = test: Downregulation of cyclin T1 expression in human H1299 cells at 0.25 to 1 uM after 24 hrs by Western blot analysis; assay type: functional, cell-based
Outline: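 A549 and H1299 cells treated for 24 h with serial dilutions alongside a DMSO control. Protein extracts resolved and immunoblotted.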

[6] = Half life in Beagle dog liver microsomes at 2 uM in presence of NADPH measured up to 1 hr by HPLC analysis; assay type: ADME, Canis lupus familiaris, Microsome
Outline: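 Drug at 2 µM incubated at 37 °C with male liver microsomes at 1 mg/mL, in 0.1 M phosphate buffer pH 7.4 with MgCl2. After 5 min preincubation, reaction started with NADPH. Samples (n=3) taken at 0, 10, 20, 30, 45 and 60 min, quenched with ice-cold acetonitrile, spun, and analysed by HPLC. t1/2 derived from the fitted rate constant k.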

[7] = tested on: Tyrosine-protein kinase ABL1 (Homo sapiens), P00519 [T315I]; test: Inhibition of recombinant human ABL T315I mutant (27 to end residues) at 1 uM using EAIYAAPFAKKK as substrate measured after 40 mins in presence of [gamma33P]ATP by scintillation counting method relative to control
[8] = tested on: Tyrosine-protein kinase Blk (Homo sapiens), P51451 [UNDEFINED MUTATION]; test: Inhibition of full-length recombinant human BLK M287V mutant at 1 uM using poly(Glu, Tyr) 4:1 as substrate measured after 40 mins in presence of [gamma33P]ATP by scintillation counting method relative to control
Outline: (§3)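 Percent inhibition of kinase activity at a single compound concentration, measured by the outsourced Eurofins KinaseProfiler panel. Values are the mean of two independent experiments.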

[9] = molecular target: Calcium/calmodulin-dependent protein kinase type IV (Homo sapiens) (UniProt Q16566); test: Inhibition of recombinant full-length human CaMK4 at 1 uM using calmodulin as substrate measured after 40 mins in presence of [gamma33P]ATP by scintillation counting method relative to control
[10] = molecular target: Serine/threonine-protein kinase PAK 5 (Homo sapiens) (UniProt Q9P286); test: Inhibition of recombinant human PAK5 (425 to end residues) at 1 uM using RRRLSFAEPG as substrate measured after 40 mins in presence of [gamma33P]ATP by scintillation counting method relative to control
[11] = molecular target: cAMP-dependent protein kinase catalytic subunit alpha (Homo sapiens) (UniProt P17612); test: Inhibition of recombinant full-length human PKA at 1 uM using Kemptide as substrate measured after 40 mins in presence of [gamma33P]ATP by scintillation counting method relative to control
Outline: (§4)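 Single-point inhibition at 1 µM was measured in the Eurofins KinaseProfiler panel. Values are the mean of two independent experiments.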

[12] = molecular target: Protein kinase C beta type (Homo sapiens) (UniProt P05771); test: Inhibition of recombinant human PKCbeta1 (2 to end residues) at 1 uM using histone H1 as substrate measured after 40 mins in presence of [gamma33P]ATP by scintillation counting method relative to control
Homo sapiens = species: Homo sapiens; test: Inhibition of recombinant human DDR1 V833L mutant (492 to end residues) at 1 uM using KKKSPGEYVNIEFG as substrate measured after 40 mins in presence of [gamma33P]ATP by scintillation counting method relative to control
[13] = molecular target: Ephrin type-B receptor 1 (Homo sapiens) (UniProt P54762); test: Inhibition of recombinant human EphB1 (564 to end residues) at 1 uM using KVEKIGEGTYGVVYK as substrate measured after 40 mins in presence of [gamma33P]ATP by scintillation counting method relative to control
[14] = molecular target: Protein kinase C zeta type (Homo sapiens) (UniProt Q05513); test: Inhibition of recombinant human PKCzeta (2 to end residues) at 1 uM using ERMRPRKRQGSVRRRV as substrate measured after 40 mins in presence of [gamma33P]ATP by scintillation counting method relative to control; outline: as §4
[15] = molecular target: Proto-oncogene tyrosine-protein kinase receptor Ret (Homo sapiens) (UniProt P07949); test: Inhibition of human Ret (658 to end residues) at 1 uM using KKKSPGEYVNIEFG as substrate measured after 40 mins in presence of [gamma33P]ATP by scintillation counting method relative to control; outline: as §3
[16] = tested on: Mitogen-activated protein kinase 14 (Homo sapiens), Q16539 [T106M]; test: Inhibition of recombinant full-length human SAPK2a T106M mutant at 1 uM using myelin basic protein as substrate measured after 40 mins in presence of [gamma33P]ATP by scintillation counting method relative to control
[17] = molecular target: Serine/threonine-protein kinase Sgk3 (Homo sapiens) (UniProt Q96BR1); test: Inhibition of human SGK3 (119 to end residues) at 1 uM using GRPRTSSFAEGKK as substrate measured after 40 mins in presence of [gamma33P]ATP by scintillation counting method relative to control; outline: as §3
[18] = molecular target: Serine/threonine-protein kinase SIK1 (Homo sapiens) (UniProt P57059); test: Inhibition of human SIK (1 to 281 residues) at 1 uM using AMARAASAAALARRR as substrate measured after 40 mins in presence of [gamma33P]ATP by scintillation counting method relative to control; outline: as §3
[19] = molecular target: Cyclin-dependent kinase 9 (Homo sapiens) (UniProt P50750); conditions: 0.25 uM

Sequence of Tyrosine-protein kinase Blk (Homo sapiens), P51451 [UNDEFINED MUTATION] (P51451 whole entry, looked up, stated change not applied): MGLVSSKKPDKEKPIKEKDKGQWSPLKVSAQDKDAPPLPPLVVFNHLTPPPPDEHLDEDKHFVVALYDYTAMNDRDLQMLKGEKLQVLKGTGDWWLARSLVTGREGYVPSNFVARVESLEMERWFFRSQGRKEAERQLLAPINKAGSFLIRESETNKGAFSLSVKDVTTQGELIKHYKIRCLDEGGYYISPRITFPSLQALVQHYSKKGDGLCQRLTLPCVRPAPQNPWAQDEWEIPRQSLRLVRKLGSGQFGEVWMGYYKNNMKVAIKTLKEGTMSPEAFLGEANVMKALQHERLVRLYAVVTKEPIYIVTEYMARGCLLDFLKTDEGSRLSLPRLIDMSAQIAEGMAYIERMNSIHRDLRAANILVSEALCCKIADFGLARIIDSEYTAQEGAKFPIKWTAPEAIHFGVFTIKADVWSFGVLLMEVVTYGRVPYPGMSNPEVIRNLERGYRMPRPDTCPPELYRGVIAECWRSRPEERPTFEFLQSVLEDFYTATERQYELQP
Sequence of Protein kinase C zeta type (Homo sapiens) (Q05513 whole entry): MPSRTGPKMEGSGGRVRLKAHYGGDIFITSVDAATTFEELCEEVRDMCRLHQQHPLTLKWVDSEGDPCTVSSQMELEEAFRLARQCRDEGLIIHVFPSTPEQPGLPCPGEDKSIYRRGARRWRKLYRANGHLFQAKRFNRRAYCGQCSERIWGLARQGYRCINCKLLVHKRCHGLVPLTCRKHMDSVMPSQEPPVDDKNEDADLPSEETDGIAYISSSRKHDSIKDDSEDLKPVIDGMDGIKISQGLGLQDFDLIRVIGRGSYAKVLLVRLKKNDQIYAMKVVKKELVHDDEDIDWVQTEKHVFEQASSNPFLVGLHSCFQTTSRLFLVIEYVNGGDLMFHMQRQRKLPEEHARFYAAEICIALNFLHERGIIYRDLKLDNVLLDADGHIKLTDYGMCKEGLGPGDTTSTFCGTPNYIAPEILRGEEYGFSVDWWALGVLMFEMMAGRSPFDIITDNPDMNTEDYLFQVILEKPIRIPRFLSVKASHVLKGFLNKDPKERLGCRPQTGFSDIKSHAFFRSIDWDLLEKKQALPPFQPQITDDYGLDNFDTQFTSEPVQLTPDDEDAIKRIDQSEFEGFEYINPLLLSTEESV
Sequence of Proto-oncogene tyrosine-protein kinase receptor Ret (Homo sapiens) (P07949 whole entry): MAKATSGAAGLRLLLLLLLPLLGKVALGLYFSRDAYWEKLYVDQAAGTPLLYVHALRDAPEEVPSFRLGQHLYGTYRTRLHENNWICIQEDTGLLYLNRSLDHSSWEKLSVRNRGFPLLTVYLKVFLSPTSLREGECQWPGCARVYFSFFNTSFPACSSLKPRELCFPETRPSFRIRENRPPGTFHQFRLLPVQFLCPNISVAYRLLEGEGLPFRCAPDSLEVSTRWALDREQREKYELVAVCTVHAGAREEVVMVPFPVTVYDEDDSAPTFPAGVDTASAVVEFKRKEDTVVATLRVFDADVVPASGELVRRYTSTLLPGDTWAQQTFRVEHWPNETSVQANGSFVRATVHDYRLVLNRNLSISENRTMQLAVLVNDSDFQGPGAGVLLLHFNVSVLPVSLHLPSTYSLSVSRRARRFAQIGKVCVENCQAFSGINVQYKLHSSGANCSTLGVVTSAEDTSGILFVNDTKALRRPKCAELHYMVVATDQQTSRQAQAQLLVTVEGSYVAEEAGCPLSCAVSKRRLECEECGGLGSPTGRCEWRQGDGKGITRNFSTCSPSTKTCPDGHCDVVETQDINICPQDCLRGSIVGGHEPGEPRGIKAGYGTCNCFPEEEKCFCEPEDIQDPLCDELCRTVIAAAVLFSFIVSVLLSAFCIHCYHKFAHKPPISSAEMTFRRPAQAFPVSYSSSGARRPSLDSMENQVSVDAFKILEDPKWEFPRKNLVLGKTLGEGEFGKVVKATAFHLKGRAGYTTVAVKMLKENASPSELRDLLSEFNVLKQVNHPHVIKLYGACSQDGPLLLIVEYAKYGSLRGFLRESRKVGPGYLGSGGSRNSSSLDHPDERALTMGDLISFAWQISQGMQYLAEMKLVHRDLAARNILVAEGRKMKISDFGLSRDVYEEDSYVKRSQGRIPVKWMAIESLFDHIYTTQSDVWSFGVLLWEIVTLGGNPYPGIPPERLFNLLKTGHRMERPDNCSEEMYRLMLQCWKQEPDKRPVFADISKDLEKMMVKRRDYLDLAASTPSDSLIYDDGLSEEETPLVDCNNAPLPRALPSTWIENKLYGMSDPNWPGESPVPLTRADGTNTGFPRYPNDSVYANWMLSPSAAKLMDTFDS
Sequence of Mitogen-activated protein kinase 14 (Homo sapiens), Q16539 [T106M] (Q16539 whole entry T106M): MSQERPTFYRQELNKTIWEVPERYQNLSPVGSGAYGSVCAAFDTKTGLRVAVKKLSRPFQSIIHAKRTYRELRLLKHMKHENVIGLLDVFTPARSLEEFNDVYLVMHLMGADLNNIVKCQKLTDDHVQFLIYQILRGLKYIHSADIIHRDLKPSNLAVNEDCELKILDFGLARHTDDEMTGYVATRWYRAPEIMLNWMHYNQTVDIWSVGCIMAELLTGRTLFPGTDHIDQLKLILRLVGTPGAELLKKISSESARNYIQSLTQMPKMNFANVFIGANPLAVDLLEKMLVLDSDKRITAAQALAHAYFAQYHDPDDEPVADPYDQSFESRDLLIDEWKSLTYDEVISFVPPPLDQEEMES
Sequence of Serine/threonine-protein kinase Sgk3 (Homo sapiens) (Q96BR1 whole entry, the tested form may be a part): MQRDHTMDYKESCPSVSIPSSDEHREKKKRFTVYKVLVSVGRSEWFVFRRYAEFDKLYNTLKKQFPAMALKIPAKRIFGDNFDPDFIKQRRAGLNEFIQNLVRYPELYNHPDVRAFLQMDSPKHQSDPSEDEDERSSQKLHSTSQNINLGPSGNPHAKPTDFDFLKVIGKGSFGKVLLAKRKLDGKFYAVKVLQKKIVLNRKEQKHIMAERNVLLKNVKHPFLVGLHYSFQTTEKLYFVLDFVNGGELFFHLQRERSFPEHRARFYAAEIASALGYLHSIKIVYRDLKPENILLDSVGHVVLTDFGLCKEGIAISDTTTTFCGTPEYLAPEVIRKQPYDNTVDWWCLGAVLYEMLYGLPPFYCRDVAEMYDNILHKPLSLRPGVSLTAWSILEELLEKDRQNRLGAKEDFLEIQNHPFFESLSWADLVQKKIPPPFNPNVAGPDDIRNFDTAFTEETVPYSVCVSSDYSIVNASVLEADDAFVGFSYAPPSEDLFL
Sequence of Protein kinase C beta type (Homo sapiens) (P05771 2-671 limits assumed): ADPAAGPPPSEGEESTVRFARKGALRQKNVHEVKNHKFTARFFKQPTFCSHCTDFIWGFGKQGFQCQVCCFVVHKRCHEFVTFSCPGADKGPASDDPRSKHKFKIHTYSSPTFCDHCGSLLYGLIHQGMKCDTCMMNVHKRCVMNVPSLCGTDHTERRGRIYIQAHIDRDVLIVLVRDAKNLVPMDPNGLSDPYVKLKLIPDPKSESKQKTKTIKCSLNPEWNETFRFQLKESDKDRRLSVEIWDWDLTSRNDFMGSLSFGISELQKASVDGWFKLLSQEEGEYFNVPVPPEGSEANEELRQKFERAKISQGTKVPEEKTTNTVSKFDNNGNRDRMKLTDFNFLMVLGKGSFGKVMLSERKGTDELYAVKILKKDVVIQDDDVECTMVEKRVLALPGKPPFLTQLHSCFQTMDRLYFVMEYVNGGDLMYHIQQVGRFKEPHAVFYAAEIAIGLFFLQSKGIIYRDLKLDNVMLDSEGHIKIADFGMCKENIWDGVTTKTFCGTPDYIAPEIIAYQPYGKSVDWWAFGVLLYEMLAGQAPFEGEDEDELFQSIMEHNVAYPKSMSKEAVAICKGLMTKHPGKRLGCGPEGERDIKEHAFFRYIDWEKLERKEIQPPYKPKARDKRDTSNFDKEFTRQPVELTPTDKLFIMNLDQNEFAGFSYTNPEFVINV
Sequence of Serine/threonine-protein kinase PAK 5 (Homo sapiens) (Q9P286 whole entry, looked up): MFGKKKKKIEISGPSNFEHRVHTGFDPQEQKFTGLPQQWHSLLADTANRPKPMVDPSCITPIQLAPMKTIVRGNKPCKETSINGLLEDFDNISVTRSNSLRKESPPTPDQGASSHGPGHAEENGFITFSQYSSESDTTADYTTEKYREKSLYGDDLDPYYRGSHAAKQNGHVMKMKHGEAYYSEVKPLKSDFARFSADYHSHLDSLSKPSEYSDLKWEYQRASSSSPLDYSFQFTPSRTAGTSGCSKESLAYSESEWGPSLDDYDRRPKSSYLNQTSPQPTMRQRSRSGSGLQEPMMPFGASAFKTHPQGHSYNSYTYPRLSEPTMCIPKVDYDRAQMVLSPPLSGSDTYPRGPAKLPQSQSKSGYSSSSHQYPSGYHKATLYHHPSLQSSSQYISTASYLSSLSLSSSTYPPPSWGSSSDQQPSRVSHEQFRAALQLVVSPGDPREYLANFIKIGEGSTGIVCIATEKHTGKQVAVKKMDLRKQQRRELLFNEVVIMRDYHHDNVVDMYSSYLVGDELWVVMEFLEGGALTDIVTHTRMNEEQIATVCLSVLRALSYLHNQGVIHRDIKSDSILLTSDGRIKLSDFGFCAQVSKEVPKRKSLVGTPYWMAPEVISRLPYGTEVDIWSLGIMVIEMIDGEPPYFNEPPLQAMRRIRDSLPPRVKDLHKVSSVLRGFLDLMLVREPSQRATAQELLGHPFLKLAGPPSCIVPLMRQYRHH
Sequence of Calcium/calmodulin-dependent protein kinase type IV (Homo sapiens) (Q16566 whole entry): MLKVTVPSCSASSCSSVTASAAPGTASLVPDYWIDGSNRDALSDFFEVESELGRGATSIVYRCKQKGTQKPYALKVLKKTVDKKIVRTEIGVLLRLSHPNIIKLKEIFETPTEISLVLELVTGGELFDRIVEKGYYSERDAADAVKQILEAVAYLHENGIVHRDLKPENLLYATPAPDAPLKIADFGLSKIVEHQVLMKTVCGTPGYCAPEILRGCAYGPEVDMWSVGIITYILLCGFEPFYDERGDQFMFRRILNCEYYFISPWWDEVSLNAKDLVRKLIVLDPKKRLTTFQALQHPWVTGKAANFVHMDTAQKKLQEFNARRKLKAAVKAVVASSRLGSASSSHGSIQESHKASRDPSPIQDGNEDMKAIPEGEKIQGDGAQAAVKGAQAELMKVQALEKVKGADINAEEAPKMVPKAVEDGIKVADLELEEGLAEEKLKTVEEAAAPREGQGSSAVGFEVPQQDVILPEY

CN(C)C(=O)c1cc2cnc(Nc3ccc(NC(=O)CCCCCCCN=C=S)cc3)nc2n1C1CCCC1
inhibition at 10 µM (A549 [1]): 99.2% | pIC50 (A549 [2]): 6.35 | pIC50 (NCI-H1975): 6.08 | pIC50 (SiHa): 5.74 | Activity (NCI-H1299 [3]): Active | Activity (A549 [4]): Active | Activity (NCI-H1299 [5]): Active | half-life at 2 µM [6]: 26.7 min | inhibition [7]: 38% | inhibition [8]: 45% | inhibition [9]: -4% | inhibition [10]: -3% | inhibition [11]: 1% | inhibition [12]: 20% | inhibition (Homo sapiens): 47% | inhibition [13]: 9% | inhibition [14]: 1% | inhibition [15]: 55% | inhibition [16]: 0% | inhibition [17]: 4% | inhibition [18]: 51% | inhibition [19]: Active
